# Results published in ChEMBL document CHEMBL4680175, “Sulfonamide-based ring-fused analogues for CAN508 as novel carbonic anhydrase inhibitors endowed with antitumor activity: Design, synthesis, and in vitro biological evaluation” (Eur J Med Chem, 2020).
# pIC50, pKi: −log10 of the molar value. Calls of active or inactive are those of the source. No cut-off for these calls is given here.
# Key:
# [1] = target: Carbonic anhydrase 2 (Homo sapiens, UniProt P00918); assay: Inhibition of recombinant human carbonic anhydrase 2 preincubated with enzyme for 15 mins by phenol red dye based stopped flow CO2 hydrase assay
# [2] = system: CCRF-CEM; assay: Antitumor activity against human CCRF-CEM cells assessed as cell growth inhibition at 10 uM incubated for 48 hrs by sulforhodamine B assay; format: functional; conditions: read-out: GI
# Method in brief: (§1)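 NCI Drug Evaluation Branch protocol: primary single-dose screen at 10 μM across a 57-line human cancer panel. Drug exposure is 48 h. Cell growth and viability are read by sulforhodamine B assay. Data are given as a mean graph of percent growth of treated cells and reported as percentage growth inhibition (GI%).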
# [3] = system: HL-60(TB); assay: Antitumor activity against human HL-60(TB) cells assessed as cell growth inhibition at 10 uM incubated for 48 hrs by sulforhodamine B assay; format: functional; conditions: read-out: GI
# Method in brief: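 Single-dose NCI-60-type screen of 57 human cancer cell lines at 10 μM under the NCI Drug Evaluation Branch protocol. Drugs exposed for 48 h; growth and viability read by sulforhodamine B assay. Data given as mean-graph percent growth of treated cells, expressed as percent growth inhibition.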
# [4] = system: SR; assay: Antitumor activity against human SR cells assessed as cell growth inhibition at 10 uM incubated for 48 hrs by sulforhodamine B assay; format: functional; conditions: read-out: GI
# Method in brief: (§2)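 NCI one-dose screen: 57-cell-line panel exposed at 10 μM for 48 h, Drug Evaluation Branch protocol. Growth and viability read by sulforhodamine B; data given as percent growth inhibition from the mean-graph of percent growth of treated cells.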
# [5] = system: A549; assay: Antitumor activity against human A549/ATCC cells assessed as cell growth inhibition at 10 uM incubated for 48 hrs by sulforhodamine B assay; format: functional; conditions: read-out: GI; method in brief: as §1
# [6] = system: EKVX; assay: Antitumor activity against human EKVX cells assessed as cell growth inhibition at 10 uM incubated for 48 hrs by sulforhodamine B assay; format: functional; conditions: read-out: GI; method in brief: as §1
# [7] = system: NCI-H23; assay: Antitumor activity against human NCI-H23 cells assessed as cell growth inhibition at 10 uM incubated for 48 hrs by sulforhodamine B assay; format: functional; conditions: read-out: GI; method in brief: as §1
# [8] = system: COLO 205; assay: Antitumor activity against human COLO205 cells assessed as cell growth inhibition at 10 uM incubated for 48 hrs by sulforhodamine B assay; format: functional; conditions: read-out: GI; method in brief: as §1
# [9] = system: HCC 2998; assay: Antitumor activity against human HCC2998 cells assessed as cell growth inhibition at 10 uM incubated for 48 hrs by sulforhodamine B assay; format: functional; conditions: read-out: GI; method in brief: as §1
# [10] = system: HCT-15; assay: Antitumor activity against human HCT15 cells assessed as cell growth inhibition at 10 uM incubated for 48 hrs by sulforhodamine B assay; format: functional; conditions: read-out: GI; method in brief: as §1
# [11] = system: HT-29; assay: Antitumor activity against human HT-29 cells assessed as cell growth inhibition at 10 uM incubated for 48 hrs by sulforhodamine B assay; format: functional; conditions: read-out: GI; method in brief: as §1
# [12] = system: SW-620; assay: Antitumor activity against human SW620 cells assessed as cell growth inhibition at 10 uM incubated for 48 hrs by sulforhodamine B assay; format: functional; conditions: read-out: GI; method in brief: as §2
# [13] = system: SF-295; assay: Antitumor activity against human SF295 cells assessed as cell growth inhibition at 10 uM incubated for 48 hrs by sulforhodamine B assay; format: functional; conditions: read-out: GI; method in brief: as §1
# [14] = system: SNB-19; assay: Antitumor activity against human SNB-19 cells assessed as cell growth inhibition at 10 uM incubated for 48 hrs by sulforhodamine B assay; format: functional; conditions: read-out: GI; method in brief: as §1
# [15] = system: M14; assay: Antitumor activity against human M14 cells assessed as cell growth inhibition at 10 uM incubated for 48 hrs by sulforhodamine B assay; format: functional; conditions: read-out: GI; method in brief: as §1
# [16] = system: MDA-MB-435; assay: Antitumor activity against human MDA-MB-435 cells assessed as cell growth inhibition at 10 uM incubated for 48 hrs by sulforhodamine B assay; format: functional; conditions: read-out: GI; method in brief: as §1
# [17] = system: SK-MEL-28; assay: Antitumor activity against human SK-MEL-28 cells assessed as cell growth inhibition at 10 uM incubated for 48 hrs by sulforhodamine B assay; format: functional; conditions: read-out: GI; method in brief: as §1
# [18] = system: UACC-257; assay: Antitumor activity against human UACC-257 cells assessed as cell growth inhibition at 10 uM incubated for 48 hrs by sulforhodamine B assay; format: functional; conditions: read-out: GI; method in brief: as §2
# [19] = system: UACC-62; assay: Antitumor activity against human UACC-62 cells assessed as cell growth inhibition at 10 uM incubated for 48 hrs by sulforhodamine B assay; format: functional; conditions: read-out: GI; method in brief: as §2
# [20] = system: OVCAR-4; assay: Antitumor activity against human OVCAR-4 cells assessed as cell growth inhibition at 10 uM incubated for 48 hrs by sulforhodamine B assay; format: functional; conditions: read-out: GI; method in brief: as §1
# [21] = system: OVCAR-5; assay: Antitumor activity against human OVCAR-5 cells assessed as cell growth inhibition at 10 uM incubated for 48 hrs by sulforhodamine B assay; format: functional; conditions: read-out: GI; method in brief: as §1
# [22] = system: SK-OV-3; assay: Antitumor activity against human SK-OV-3 cells assessed as cell growth inhibition at 10 uM incubated for 48 hrs by sulforhodamine B assay; format: functional; conditions: read-out: GI; method in brief: as §1
# [23] = system: DU-145; assay: Antitumor activity against human DU-145 cells assessed as cell growth inhibition at 10 uM incubated for 48 hrs by sulforhodamine B assay; format: functional; conditions: read-out: GI; method in brief: as §1
# [24] = system: 786-0; assay: Antitumor activity against human 786-0 cells assessed as cell growth inhibition at 10 uM incubated for 48 hrs by sulforhodamine B assay; format: functional; conditions: read-out: GI; method in brief: as §1
# [25] = system: A498; assay: Antitumor activity against human A498 cells assessed as cell growth inhibition at 10 uM incubated for 48 hrs by sulforhodamine B assay; format: functional; conditions: read-out: GI; method in brief: as §1
# [26] = system: ACHN; assay: Antitumor activity against human ACHN cells assessed as cell growth inhibition at 10 uM incubated for 48 hrs by sulforhodamine B assay; format: functional; conditions: read-out: GI; method in brief: as §1
# [27] = system: UO-31; assay: Antitumor activity against human UO-31 cells assessed as cell growth inhibition at 10 uM incubated for 48 hrs by sulforhodamine B assay; format: functional; conditions: read-out: GI; method in brief: as §2
# [28] = system: TK-10; assay: Antitumor activity against human TK-10 cells assessed as cell growth inhibition at 10 uM incubated for 48 hrs by sulforhodamine B assay; format: functional; conditions: read-out: GI; method in brief: as §2
# [29] = system: MCF7; assay: Antiproliferative activity against human MCF7 cells measured after 48 hrs under normoxic condition by MTT assay; format: functional, cell-based; conditions: MCF7, 48 h
# [30] = system: MCF7; assay: Antiproliferative activity against human MCF7 cells measured after 48 hrs under CoCl2-induced hypoxic condition by MTT assay; format: functional, cell-based; conditions: MCF7, 48 h
# [31] = system: MDA-MB-468; assay: Antiproliferative activity against human MDA-MB-468 cells measured after 48 hrs under normoxic condition by MTT assay; format: functional, cell-based; conditions: MDA-MB-468, 48 h
# [32] = system: MDA-MB-468; assay: Antiproliferative activity against human MDA-MB-468 cells measured after 48 hrs under CoCl2-induced hypoxic condition by MTT assay; format: functional, cell-based; conditions: MDA-MB-468, 48 h
# [33] = system: MCF7; assay: Induction of cell cycle arrest in human MCF7 cells assessed as accumulation at G2/M phase at IC50 concentration incubated for 24 hrs by PI/RNase staining based flow cytometric analysis; format: functional
# Method in brief: (§3)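 Cells were washed in ice-cold PBS, fixed in ice-cold 70% ethanol, treated with 100 µg/mL RNase and stained with 40 µg/mL PI. DNA content was read by flow cytometry, with sub-G1 compared against control.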
# [34] = system: MCF7; assay: Induction of cell cycle arrest in human MCF7 cells assessed as decrease in S phase population at IC50 concentration incubated for 24 hrs by PI/RNase staining based flow cytometric analysis; format: functional; method in brief: as §3
# [35] = system: MCF7; assay: Induction of apoptosis in human MCF7 cells assessed as late apoptotic cells by Annexin V-FITC/propidium iodide staining based flow cytometric analysis (reference value: 0.29 %); format: functional
# [36] = system: MCF7; assay: Induction of apoptosis in human MCF7 cells assessed as necrotic cells by Annexin V-FITC/propidium iodide staining based flow cytometric analysis (reference value: 1.3 %); format: functional
# [37] = system: MCF7; assay: Induction of apoptosis in human MCF7 cells assessed as fold increase in apoptotic cells by Annexin V-FITC/propidium iodide staining based flow cytometric analysis relative to control; format: functional
Structure (SMILES),pKi [1],inhibition of growth at 10 µM [2] [%],inhibition of growth at 10 µM [3] [%],inhibition of growth at 10 µM [4] [%],inhibition of growth at 10 µM [5] [%],inhibition of growth at 10 µM [6] [%],inhibition of growth at 10 µM [7] [%],inhibition of growth at 10 µM [9] [%],inhibition of growth at 10 µM [11] [%],inhibition of growth at 10 µM [12] [%],inhibition of growth at 10 µM [13] [%],inhibition of growth at 10 µM [14] [%],inhibition of growth at 10 µM [15] [%],inhibition of growth at 10 µM [16] [%],inhibition of growth at 10 µM [17] [%],inhibition of growth at 10 µM [19] [%],inhibition of growth at 10 µM [20] [%],inhibition of growth at 10 µM [21] [%],inhibition of growth at 10 µM [23] [%],inhibition of growth at 10 µM [27] [%],also measured
Cc1ccc(-c2cn3nc(N)c(/N=N/c4ccc(S(N)(=O)=O)cc4)c3[nH]2)cc1,7.00,54,47,63,62,28,34,40,37,60,29,24,60,52,38,44,46,23,52,77,inhibition of growth at 10 µM [8]: 24%; inhibition of growth at 10 µM [10]: 65%; inhibition of growth at 10 µM [18]: 20%; inhibition of growth at 10 µM [22]: 77%; inhibition of growth at 10 µM [24]: 60%; inhibition of growth at 10 µM [25]: 87%; inhibition of growth at 10 µM [26]: 79%; inhibition of growth at 10 µM [28]: 53%
Cc1ccc(-c2nc3c(/N=N/c4ccc(S(N)(=O)=O)cc4)c(N)nn3c(N)c2C#N)cc1,6.19,88,97,71,37,30,56,48,64,83,51,42,54,48,47,47,48,21,65,31,pIC50 [29]: 5.17; inhibition of growth at 10 µM [8]: 86%; inhibition of growth at 10 µM [10]: 18%; inhibition of growth at 10 µM [18]: 28%; inhibition of growth at 10 µM [22]: 36%; inhibition of growth at 10 µM [24]: 35%; inhibition of growth at 10 µM [25]: 41%; inhibition of growth at 10 µM [26]: 100%; inhibition of growth at 10 µM [28]: 34%; pIC50 [30]: 4.82; pIC50 [31]: 5.86; pIC50 [32]: 5.52
N#Cc1c(-c2ccc(F)cc2)nc2c(/N=N/c3ccc(S(N)(=O)=O)cc3)c(N)nn2c1N,6.40,51,,,,,,,,,,,,,,,,,,38,pIC50 [29]: 5.53; pIC50 [30]: 5.11; pIC50 [31]: 5.27; Activity [33]: Active; Activity [34]: Active; Activity [35]: 10.89%; Activity [36]: 1.75%; fold change (FC) [37]: 23; pIC50 [32]: 4.95
N#Cc1c(-c2ccc(Br)cc2)nc2c(/N=N/c3ccc(S(N)(=O)=O)cc3)c(N)nn2c1N,6.05,104,62,59,32,29,36,38,57,56,38,38,59,44,37,28,39,28,67,41,pIC50 [29]: 5.32; inhibition of growth at 10 µM [24]: 30%; inhibition of growth at 10 µM [25]: 35%; inhibition of growth at 10 µM [26]: 29%; inhibition of growth at 10 µM [28]: 27%; pIC50 [30]: 5.12; pIC50 [31]: 5.17; pIC50 [32]: 5.00
